Converted amounts (≈) assume the structure as drawn.
Key:
[1] = target: DCN1-like protein 1 (Homo sapiens, UniProt Q96GG9)
[2] = Solubility of the compound at pH 7.4 after 18 hrs by UV-spectroscopy; type: physicochemical; details: buffer
How it was run: (§1)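 Measured in triplicate within at least one experiment; values reported as mean ± standard deviation.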

[3] = Permeability of the compound at 10 uM by PAMPA; type: ADME; details: for permeability: pampa, 10 µM; for Papp at 10 µM: PAMPA, read-out: permeability
How it was run: as §1

Chain of DCN1-like protein 1 (Q96GG9 whole entry): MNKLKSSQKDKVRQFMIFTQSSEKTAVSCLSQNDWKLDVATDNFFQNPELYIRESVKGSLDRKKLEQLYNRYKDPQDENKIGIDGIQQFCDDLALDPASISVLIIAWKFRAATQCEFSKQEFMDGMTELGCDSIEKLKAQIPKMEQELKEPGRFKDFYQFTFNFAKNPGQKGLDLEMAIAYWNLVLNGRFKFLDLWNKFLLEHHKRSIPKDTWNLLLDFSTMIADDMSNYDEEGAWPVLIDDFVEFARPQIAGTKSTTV

| SMILES | IC50 [1] [µM] | solubility at 18 h [2] [µM] | permeability [3] [×10⁻⁶ cm/s] | Papp at 10 µM [3] [×10⁻⁶ cm/s] |
| --- | --- | --- | --- | --- |
| Cc1cccc(NC(=O)NC2CCN(Cc3ccccc3)CC2)c1 | 44 | – | – | – |
| CCCN1CCC(N(CCC(C)C)C(=O)Nc2cccc(C(F)(F)F)c2)CC1 | 2.7 | 61 (≈ 24.4 µg/mL) | 1500 | – |
| O=C(Nc1cccc(C(F)(F)F)c1)NC1CCN(C(=O)c2ccccc2)CC1 | > 67 | 2.8 (≈ 1.1 µg/mL) | – | 910 |
| CCCCS(=O)(=O)N1CCC(N(Cc2ccccc2)C(=O)Nc2cccc(C(F)(F)F)c2)CC1 | – | 1 (≈ 0.498 µg/mL) | – | < 1 |
| CC(C)(C)CCN1CCC(N(Cc2ccccc2)C(=O)Nc2cccc(C(F)(F)F)c2)CC1 | 0.17 | 5.8 (≈ 2.68 µg/mL) | – | > 2200 |
| CC(C)(C)CN1CCC(N(Cc2ccccc2)C(=O)Nc2cccc(C(F)(F)F)c2)CC1 | 0.96 | – | – | – |
| Cc1ccc(CN2CCC(NC(=O)Nc3cccc(C(F)(F)F)c3)CC2)cc1 | – | 14 (≈ 5.48 µg/mL) | – | > 2200 |
| Cc1ccccc1CN1CCC(NC(=O)Nc2cccc(C(F)(F)F)c2)CC1 | 4 | 44 (≈ 17.2 µg/mL) | 1200 | – |
| O=C(Nc1ccc2c(c1)OCO2)NC1CCN(Cc2ccccc2)CC1 | > 67 | – | – | – |
| Cc1cccc(CN2CCC(NC(=O)Nc3cccc(C(F)(F)F)c3)CC2)c1 | 6.6 | 35 (≈ 13.7 µg/mL) | – | > 2200 |
| O=C(Nc1cccc(-n2cccc2)c1)NC1CCN(Cc2ccccc2)CC1 | > 67 | 1 (≈ 0.374 µg/mL) | – | 930 |
| O=C(Nc1cccc(C(F)(F)F)c1)NC1CCN(Cc2ccccc2F)CC1 | 13 | 44 (≈ 17.4 µg/mL) | 1500 | – |
| O=C(Nc1cccc(C(F)(F)F)c1)N(Cc1ccccc1)C1CCN(CC2CCCCC2)CC1 | 0.62 | 1.2 (≈ 0.568 µg/mL) | – | < 1 |
| CCCN1CCC(N(CC(C)C)C(=O)Nc2cccc(C(F)(F)F)c2)CC1 | 5.8 | 96 (≈ 37 µg/mL) | 1900 | – |
| O=C(Nc1cccc(I)c1)NC1CCN(Cc2ccccc2)CC1 | > 67 | – | – | – |
| CCCN1CCC(N(CCOC)C(=O)Nc2cccc(C(F)(F)F)c2)CC1 | 21 | 64 (≈ 24.8 µg/mL) | 1600 | – |
| O=C(Nc1cccc(CN2CCOCC2)c1)NC1CCN(Cc2ccccc2)CC1 | > 67 | 75 (≈ 30.6 µg/mL) | – | 220 |
| O=C(Nc1cccc(C(F)(F)F)c1)N(Cc1ccccc1)C1CCN(Cc2cc[nH]n2)CC1 | 2.4 | 54 (≈ 24.7 µg/mL) | – | > 2200 |
| O=C(Nc1cccc(C(F)(F)F)c1)N(Cc1ccccc1)C1CCN(Cc2cccnc2)CC1 | 20 | 30 (≈ 14.1 µg/mL) | – | > 2200 |
| O=C(Nc1ccccc1)NC1CCN(Cc2ccccc2)CC1 | > 67 | 68 (≈ 21 µg/mL) | 1400 | – |
| O=C(Nc1cccc(C(F)(F)F)c1)N(Cc1ccccc1)C1CCN(CC2CCCC2)CC1 | 0.37 | 48 (≈ 22.1 µg/mL) | – | 990 |
| O=C(Nc1cccc(C(F)(F)F)c1)N(Cc1ccccc1)C1CCN(Cc2c[nH]cn2)CC1 | 5.9 | 110 (≈ 50.3 µg/mL) | – | 50 |
| O=C(Nc1cccc(C(F)(F)F)c1)N(Cc1ccccc1)C1CCN(Cc2ccc(F)cc2)CC1 | 10 | 0.9 (≈ 0.437 µg/mL) | – | > 2200 |
| O=C(Nc1cccc(C(F)(F)F)c1)N(Cc1ccccc1)C1CCN(Cc2ccccc2)CC1 | – | 11 (≈ 5.14 µg/mL) | – | 300 |
| CC(=O)O[C@H]1CN(Cc2ccccc2)CC[C@@H]1NC(=O)Nc1cccc(C(F)(F)F)c1 | 12 | – | – | – |

| SMILES | IC50 [1] [µM] | solubility at 18 h [2] [µM] | permeability [3] [×10⁻⁶ cm/s] | Papp at 10 µM [3] [×10⁻⁶ cm/s] |
| --- | --- | --- | --- | --- |
| O=C(Nc1cccc(C(F)(F)F)c1)NC1CCN(Cc2ccc(F)cc2)CC1 | 14 | 19 (≈ 7.51 µg/mL) | – | > 2200 |
| O=C(Nc1cccc(C(F)(F)F)c1)NC1CCN(Cc2ccccc2Cl)CC1 | 28 | 0.3 (≈ 0.124 µg/mL) | – | 830 |
| O=C(Nc1cccc(C(F)(F)F)c1)NC1CCN(Cc2cccc(Cl)c2)CC1 | – | 0.7 (≈ 0.288 µg/mL) | 1700 | – |
| CCCN1CCC(N(CCC)C(=O)Nc2cccc(C(F)(F)F)c2)CC1 | 10 | 61 (≈ 22.7 µg/mL) | 1600 | – |
| CSc1cccc(NC(=O)NC2CCN(Cc3ccccc3)CC2)c1 | > 67 | – | – | – |
| O=C(Nc1cccc(C(F)(F)F)c1)N(Cc1ccccc1)C1CCN(Cc2nccs2)CC1 | – | 6.3 (≈ 2.99 µg/mL) | – | 310 |
| CC(C)CCN1CCC(N(Cc2ccccc2)C(=O)Nc2cccc(C(F)(F)F)c2)CC1 | 0.79 | 60 (≈ 26.9 µg/mL) | – | > 2200 |
| Cn1nccc1-c1cccc(NC(=O)NC2CCN(Cc3ccccc3)CC2)c1 | > 67 | 78 (≈ 30.4 µg/mL) | – | > 2200 |
| CCCN1CCC(N(Cc2ccncc2)C(=O)Nc2cccc(C(F)(F)F)c2)CC1 | – | 85 (≈ 35.7 µg/mL) | – | 700 |
| O=C(Nc1cccc(C(F)(F)F)c1)NC1CCN(Cc2cccc(F)c2)CC1 | 16 | 50 (≈ 19.8 µg/mL) | – | > 2200 |
| O=C(Nc1cccc(C(F)(F)F)c1)NC1CCN(Cc2ccc(Cl)cc2)CC1 | 25 | 0.8 (≈ 0.329 µg/mL) | 1300 | – |
| CCCCN(C(=O)Nc1cccc(C(F)(F)F)c1)C1CCN(CCC)CC1 | 1.4 | 70 (≈ 27 µg/mL) | – | > 2200 |
| Cc1ccc(NC(=O)NC2CCN(Cc3ccccc3)CC2)cc1Cl | > 67 | 2.4 (≈ 0.859 µg/mL) | – | > 2200 |
| CCCC(=O)N1CCC(N(Cc2ccccc2)C(=O)Nc2cccc(C(F)(F)F)c2)CC1 | – | < 0.1 | – | > 2200 |
| CCCS(=O)(=O)N1CCC(N(Cc2ccccc2)C(=O)Nc2cccc(C(F)(F)F)c2)CC1 | 0.74 | 0.5 (≈ 0.242 µg/mL) | – | < 1 |
| O=C(Nc1cccc(C(F)(F)F)c1)N(Cc1ccccc1)C1CCN(CCC(F)(F)F)CC1 | 23 | 2.3 (≈ 1.09 µg/mL) | – | 440 |
| CCCN1CCC(N(CC2CCCCC2)C(=O)Nc2cccc(C(F)(F)F)c2)CC1 | 2.4 | 90 (≈ 38.3 µg/mL) | – | > 2200 |
| O=C(Nc1cccc(C(F)(F)F)c1)N(Cc1ccccc1)C1CCN(CC2CC2)CC1 | 0.21 | 75 (≈ 32.4 µg/mL) | – | > 2200 |
| O=C(Nc1cccc(C(F)(F)F)c1)N(Cc1ccccc1)C1CCN(Cc2ccc3c(c2)OCO3)CC1 | 12 | < 0.1 | – | > 2200 |
| CCCCCN1CCC(N(Cc2ccccc2)C(=O)Nc2cccc(C(F)(F)F)c2)CC1 | 0.66 | 58 (≈ 26 µg/mL) | 1400 | – |
| COc1cccc(NC(=O)NC2CCN(Cc3ccccc3)CC2)c1 | > 67 | – | – | – |
| O=C(Nc1cccc(C(F)(F)F)c1)N(Cc1ccccc1)C1CCNCC1 | 21 | 71 (≈ 26.8 µg/mL) | – | > 2200 |
| CCOc1cc(CN2CCC(N(Cc3ccccc3)C(=O)Nc3cccc(C(F)(F)F)c3)CC2)cc(Cl)c1O | – | 0.4 (≈ 0.225 µg/mL) | – | 110 |
| O=C(Nc1cccc(C(F)(F)F)c1)N(Cc1ccccc1)C1CCN(Cc2ccc3c(c2)OCCO3)CC1 | 0.36 | 1 (≈ 0.526 µg/mL) | – | > 2200 |

Source: ChEMBL document CHEMBL4219151, “Piperidinyl Ureas Chemically Control Defective in Cullin Neddylation 1 (DCN1)-Mediated Cullin Neddylation” (J Med Chem, 2018)
